Assay results taken from ChEMBL document CHEMBL3272197, “Synthesis and in vitro evaluation of 8-hydroxyquinoline analogs as inhibitors of dental plaque” (J Med Chem, 1976).

What was measured:
Streptococcus mutans [1] = experiment: Antibacterial activity against Streptococcus mutans 6715 assessed as inhibition of plaque formation in human teeth at 10^-2 M after 48 hrs; assay type: functional; details: Streptococcus mutans, 6715, 48 h
In short: (§1)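 Sterilized extracted human teeth were immersed in Me2SO solutions of compound for two 1-min periods, each followed by 1-min air exposure. Teeth were then washed in distilled water for 5 min and incubated anaerobically at 37° in sucrose-containing trypticase broth with S. mutans.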

[2] = 1-Octanol-water partition coefficient, log P of the compound after 90 mins; assay type: physicochemical
In short: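 Partitioning between 1-octanol and water. Phase volume ratio and sample amount set so that the aqueous-layer absorbance fell mostly between 0.2 and 0.9 in a 1-cm cell. The aqueous concentration was read spectrophotometrically and the octanol concentration was taken by difference. P = C_octanol/C_H2O. At least triplicate determinations used different sample amounts, and the mean log P is reported.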

Streptococcus mutans [3] = experiment: Antibacterial activity against Streptococcus mutans 6715 assessed as inhibition of plaque formation in human teeth at 10^-1 M after 24 hrs; assay type: functional; details: Streptococcus mutans, 6715, 24 h; in short: as §1
Streptococcus mutans [4] = experiment: Antibacterial activity against Streptococcus mutans 6715 assessed as inhibition of plaque formation in human teeth at 10^-2 M after 24 hrs; assay type: functional; details: Streptococcus mutans, 6715, 24 h; in short: as §1
Streptococcus mutans [5] = experiment: Antibacterial activity against Streptococcus mutans 6715 assessed as inhibition of plaque formation in human teeth at 10^-1 M after 48 hrs; assay type: functional; details: Streptococcus mutans, 6715, 48 h; in short: as §1
Streptococcus mutans [6] = experiment: Antibacterial activity against Streptococcus mutans 6715 assessed as growth inhibition at 10^-5 M after 48 hrs; assay type: functional; details: Streptococcus mutans, 6715, 48 h; read-out: GI
In short: (§2)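 Test compounds as HCl salts were added in aqueous solution to sterile trypticase broth with 50% sucrose stock, then inoculated with a 24-hr culture of S. mutans 6715. Cultures were incubated anaerobically (Gaspak) at 37°. Bacterial growth was scored at 24 and 48 hr, with a solvent control run concurrently.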

Streptococcus mutans [7] = experiment: Antibacterial activity against Streptococcus mutans 6715 assessed as growth inhibition at 10^-4 M after 48 hrs; assay type: functional; details: Streptococcus mutans, 6715, 48 h; read-out: GI; in short: as §2
Streptococcus mutans [8] = experiment: Antibacterial activity against Streptococcus mutans 6715 assessed as growth inhibition at 10^-6 M after 24 hrs; assay type: functional; details: Streptococcus mutans, 6715, 24 h; read-out: GI; in short: as §2
Streptococcus mutans [9] = experiment: Antibacterial activity against Streptococcus mutans 6715 assessed as growth inhibition at 10^-4 M after 24 hrs; assay type: functional; details: Streptococcus mutans, 6715, 24 h; read-out: GI; in short: as §2
Streptococcus mutans [10] = experiment: Antibacterial activity against Streptococcus mutans 6715 assessed as growth inhibition at 10^-6 M after 48 hrs; assay type: functional; details: Streptococcus mutans, 6715, 48 h; read-out: GI; in short: as §2
Streptococcus mutans [11] = experiment: Antibacterial activity against Streptococcus mutans 6715 assessed as growth inhibition at 10^-5 M after 24 hrs; assay type: functional; details: Streptococcus mutans, 6715, 24 h; read-out: GI; in short: as §2

| logP at 1.5 h [2] | Structure (SMILES) | inhibition at 10000 µM (Streptococcus mutans [1]) | inhibition at 100000 µM (Streptococcus mutans [3]) | inhibition at 10000 µM (Streptococcus mutans [4]) | inhibition at 100000 µM (Streptococcus mutans [5]) | inhibition of growth at 10 µM (Streptococcus mutans [6]) | inhibition of growth at 100 µM (Streptococcus mutans [7]) | inhibition of growth at 1 µM (Streptococcus mutans [8]) | inhibition of growth at 100 µM (Streptococcus mutans [9]) | inhibition of growth at 1 µM (Streptococcus mutans [10]) | inhibition of growth at 10 µM (Streptococcus mutans [11]) |
| --- | --- | --- | --- | --- | --- | --- | --- | --- | --- | --- | --- |
| 2.3 | Oc1ccc(F)c2cccnc12 [listing 1 of 2 here] | 60% | 80% | 80% | 80% | – | – | – | – | – | – |
| 1 | OCc1ccc(O)c2ncccc12 [listing 1 of 2 here] | – | 0% | – | 0% | – | – | – | – | – | – |
| 1.63 | O=Cc1ccc(O)c2ncccc12 [listing 1 of 2 here] | 40% | 100% | 40% | 80% | – | – | – | – | – | – |
| 1.78 | COCc1ccc(O)c2ncccc12 [listing 1 of 2 here] | 20% | 80% | 20% | 60% | – | – | – | – | – | – |
| 3.27 | Oc1ccc(I)c2cccnc12 [listing 1 of 2 here] | 20% | 100% | 80% | 100% | – | – | – | – | – | – |
| 1.8 | CC(=O)c1ccc(O)c2ncccc12 [listing 1 of 2 here] | 60% | 100% | 60% | 100% | – | – | – | – | – | – |
| 1.81 | N#CCc1ccc(O)c2ncccc12 [listing 1 of 2 here] | 0% | 80% | 0% | 80% | – | – | – | – | – | – |
| 1.59 | COC(=O)Cc1ccc(O)c2ncccc12 [listing 1 of 2 here] | 0% | 100% | 20% | 100% | – | – | – | – | – | – |
| 2.26 | CCOC(=O)Cc1ccc(O)c2ncccc12 [listing 1 of 2 here] | 0% | 100% | 20% | 80% | – | – | – | – | – | – |
| – | Oc1cccc2cccnc12 | – | – | – | – | 100% | 100% | 0% | 100% | 0% | 100% |
| – | CC(=O)c1ccc(O)c2ncccc12 [listing 2 of 2 here] | – | – | – | – | 0% | 100% | 0% | 100% | 0% | 100% |
| – | OCc1ccc(O)c2ncccc12 [listing 2 of 2 here] | – | – | – | – | – | 0% | – | 0% | – | – |
| – | N#CCc1ccc(O)c2ncccc12 [listing 2 of 2 here] | – | – | – | – | – | 20% | – | 80% | – | 0% |
| – | COC(=O)Cc1ccc(O)c2ncccc12 [listing 2 of 2 here] | – | – | – | – | 0% | 100% | 0% | 100% | 0% | 60% |
| – | CCOC(=O)Cc1ccc(O)c2ncccc12 [listing 2 of 2 here] | – | – | – | – | 0% | 100% | 0% | 100% | 0% | 100% |
| – | Oc1ccc(I)c2cccnc12 [listing 2 of 2 here] | – | – | – | – | 60% | 100% | 0% | 100% | 0% | 100% |
| – | O=Cc1ccc(O)c2ncccc12 [listing 2 of 2 here] | – | – | – | – | – | 100% | – | 100% | – | 0% |
| – | O=C(O)Cc1ccc(O)c2ncccc12 [listing 1 of 2 here] | – | 0% | – | 0% | – | – | – | – | – | – |
| 1.42 | Oc1ccc(O)c2ncccc12 [listing 1 of 2 here] | 0% | 60% | 0% | 0% | – | – | – | – | – | – |
| – | Oc1ccc(F)c2cccnc12 [listing 2 of 2 here] | – | – | – | – | 0% | 100% | 0% | 100% | 0% | 80% |
| – | O=C(O)Cc1ccc(O)c2ncccc12 [listing 2 of 2 here] | – | – | – | – | – | 0% | – | 0% | – | – |
| – | COCc1ccc(O)c2ncccc12 [listing 2 of 2 here] | – | – | – | – | – | 80% | – | 100% | – | 0% |
| – | Oc1ccc(O)c2ncccc12 [listing 2 of 2 here] | – | – | – | – | – | 0% | – | 0% | – | – |

| Structure (SMILES) | logP at 1.5 h [2] | inhibition at 10000 µM (Streptococcus mutans [1]) | inhibition at 100000 µM (Streptococcus mutans [3]) | inhibition at 10000 µM (Streptococcus mutans [4]) | inhibition at 100000 µM (Streptococcus mutans [5]) | inhibition of growth at 10 µM (Streptococcus mutans [6]) | inhibition of growth at 100 µM (Streptococcus mutans [7]) | inhibition of growth at 1 µM (Streptococcus mutans [8]) | inhibition of growth at 100 µM (Streptococcus mutans [9]) | inhibition of growth at 1 µM (Streptococcus mutans [10]) | inhibition of growth at 10 µM (Streptococcus mutans [11]) |
| --- | --- | --- | --- | --- | --- | --- | --- | --- | --- | --- | --- |
| Oc1cccc2cccnc12 [OXYQUINOLINE] | 1.94 | 0% | 100% | 0% | 100% | – | – | – | – | – | – |
